Results on 26 molecules are retold here after ChEMBL document CHEMBL3259667, “Bis-aryloxadiazoles as effective activators of the aryl hydrocarbon receptor” (Bioorg Med Chem Lett, 2014).

Molecules are shown by their SMILES.

Format in all cases: cell-based
For data set [1], the target named is T1, Aryl hydrocarbon receptor (Mus musculus, UniProt P30561).
T1 sequence (P30561 whole entry): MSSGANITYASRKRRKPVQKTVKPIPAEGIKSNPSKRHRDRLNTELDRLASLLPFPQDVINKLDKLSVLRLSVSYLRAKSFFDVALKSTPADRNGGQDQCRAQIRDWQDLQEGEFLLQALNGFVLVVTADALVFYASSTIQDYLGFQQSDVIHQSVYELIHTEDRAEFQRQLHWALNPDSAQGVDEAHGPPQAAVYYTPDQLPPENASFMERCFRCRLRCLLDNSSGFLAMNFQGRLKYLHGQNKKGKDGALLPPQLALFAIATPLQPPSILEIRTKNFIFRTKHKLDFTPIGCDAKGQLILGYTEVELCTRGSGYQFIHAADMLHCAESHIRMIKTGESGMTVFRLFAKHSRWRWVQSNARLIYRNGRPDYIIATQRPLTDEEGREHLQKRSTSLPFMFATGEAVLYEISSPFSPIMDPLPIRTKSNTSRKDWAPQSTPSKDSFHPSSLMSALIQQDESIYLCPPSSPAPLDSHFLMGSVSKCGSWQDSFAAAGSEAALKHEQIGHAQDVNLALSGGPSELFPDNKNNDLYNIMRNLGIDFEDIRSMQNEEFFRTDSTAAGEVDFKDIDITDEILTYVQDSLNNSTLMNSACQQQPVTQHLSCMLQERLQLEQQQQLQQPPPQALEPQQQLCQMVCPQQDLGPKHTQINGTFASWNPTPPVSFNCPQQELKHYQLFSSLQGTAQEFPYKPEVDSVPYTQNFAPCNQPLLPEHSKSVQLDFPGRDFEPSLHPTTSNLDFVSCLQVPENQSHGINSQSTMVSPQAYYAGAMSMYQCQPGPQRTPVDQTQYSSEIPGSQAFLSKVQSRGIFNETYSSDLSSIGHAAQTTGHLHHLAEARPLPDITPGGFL
Description: Agonist activity at AHR in mouse HC11 cells assessed as upregulation of Cyp1a1 gene expression at 10 uM after 48 hrs by RT-PCR analysis relative to control. Particulars: hc11, 48 h; call rule not given here. An outline of the steps: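 HC11 mammary epithelial cells were exposed for 48 hours to 10 μM compound. Expression of the AHR target gene Cyp1a1 served as the activity read-out.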

Data set [2] concerns the target T1, Aryl hydrocarbon receptor. Description: Agonist activity at AHR in FVB/N mouse primary mammary epithelial cells assessed as upregulation of desmoglein-3 protein level at 10 uM after 144 hrs by Western blot analysis in presence of FGF2. Particulars: epithelial cell. (In western blotting, separated proteins are transferred to a membrane and probed.)
The target of data set [3] is T1, Aryl hydrocarbon receptor. Description: Agonist activity at AHR in FVB/N mouse primary mammary epithelial cells assessed as upregulation of desmoglein-3 protein level at 10 nM after 144 hrs by Western blot analysis in presence of FGF2. Particulars: epithelial cell, 0.01 µM.

For the molecule `O=[N+]([O-])c1cc(Cl)ccc1-c1nc(-c2ccncc2)no1`, the Activity in data set [1] was found to be 8.25%.

In the case of `COC(=O)c1cccc(-c2noc(-c3ccccc3F)n2)c1`, the Activity in data set [1] worked out at 0.29%.

For `Clc1ccc(-c2nc(-c3ccncc3)no2)c(Cl)c1`, the Activity in data set [1] came out at 0.37%. Same read-out and setting: as for `Clc1ccc(-c2nc(-c3ccncc3)no2)c(Cl)c1Cl`, the figure is 0.53%. As to `Clc1ccc(-c2nc(-c3ccccc3)no2)c(Cl)c1`, the Activity result was “Active” in data set [2] and 128.53% in data set [1]. On the same counts, the results for `Nc1cc(Cl)ccc1-c1nc(-c2ccccc2)no1` are “Active” and 638.8%. Turning to `O=[N+]([O-])c1cc(C(F)(F)F)ccc1-c1nc(-c2ccccc2)no1`, the Activity in data set [1] is 0.36%.

Consider `COc1ccc(-c2nc(-c3ccccc3)no2)c([N+](=O)[O-])c1`, for which the Activity in data set [1] was found to be 0.42%. With `O=[N+]([O-])c1cc(O)ccc1-c1nc(-c2ccccc2)no1`, in data set [1], the Activity stood at 0.25%. `COC(=O)Oc1ccc(-c2nc(-c3ccccc3)no2)c([N+](=O)[O-])c1`: the Activity in data set [1] was determined as 0.39%. Still for that read-out and setting: the result for `C#CCOc1ccc(-c2nc(-c3ccccc3)no2)c([N+](=O)[O-])c1` reads 2.43%. In the case of `O=[N+]([O-])c1cc(F)ccc1-c1nc(-c2ccccc2)no1`, the Activity entry in data set [2] is reported as “Active”; in data set [1], 122.64%.

On to `Nc1cc(C(F)(F)F)ccc1-c1nc(-c2ccccc2)no1`, for which the Activity entry in data set [2] is reported as “Active”; in data set [1] it was 58.63%. For the molecule `Clc1ccc(-c2nc(-c3ccccc3)no2)c(Cl)c1Cl`, the values for the Activity entry in data set [2] and in data set [1] were “Not Active” and 25.79%, respectively. On the same counts, the results for `FC(F)(F)c1cccc(-c2noc(-c3ccc(Cl)cc3Cl)n2)c1` are “Not Active” and 1.84%. On to `COC(=O)c1cccc(-c2noc(-c3ccc(Cl)cc3Cl)n2)c1`, for which the Activity in data set [1] was 0.18%. For `Clc1ccc(-c2nc(-c3ccccc3Cl)no2)c(Cl)c1`, the Activity in data set [1] was 5.91%. In the case of `Clc1cccc(-c2noc(-c3ccc(Cl)cc3Cl)n2)c1`, in data set [1], the Activity is listed as 1.59%. Still for that read-out and setting: the result for `Clc1ccc(-c2noc(-c3ccc(Cl)cc3Cl)n2)cc1` reads 8.15%; that for `C#CCOc1ccc(-c2noc(-c3ccc(Cl)cc3Cl)n2)cc1`, 0.66%; that for `C#CCOc1ccc(-c2noc(-c3ccc(Cl)cc3[N+](=O)[O-])n2)cc1`, 0.29%. On the same count and under the same terms, as for `C=CCOc1ccc(-c2noc(-c3ccc(Cl)cc3N)n2)cc1`, the figure is 0.62%; as for `C#CCOc1ccc(-c2noc(-c3ccc(Cl)cc3N)n2)cc1`, 0.38%; as for `CC(=O)Oc1ccc(-c2nc(-c3ccncc3)no2)c([N+](=O)[O-])c1`, 0.35%. In the case of `Clc1cc2c(cc1Cl)Oc1cc(Cl)c(Cl)cc1O2` [2,3,7,8-TETRACHLORODIBENZO-P-DIOXIN], the outcome in data set [3] was Active. On to `O=C(O)c1cccc(-c2noc(-c3ccccc3F)n2)c1` [ATALUREN], for which the Activity in data set [1] came out at 3.71%.
